According to the M2OR odorant receptor database:

Assays:
Conditions in all cases: stereoisomer not certain
OR10G2 (Homo sapiens) = target: T1, OR10G2 (Homo sapiens) (UniProt Q8NGC3)
T1 sequence (whole entry): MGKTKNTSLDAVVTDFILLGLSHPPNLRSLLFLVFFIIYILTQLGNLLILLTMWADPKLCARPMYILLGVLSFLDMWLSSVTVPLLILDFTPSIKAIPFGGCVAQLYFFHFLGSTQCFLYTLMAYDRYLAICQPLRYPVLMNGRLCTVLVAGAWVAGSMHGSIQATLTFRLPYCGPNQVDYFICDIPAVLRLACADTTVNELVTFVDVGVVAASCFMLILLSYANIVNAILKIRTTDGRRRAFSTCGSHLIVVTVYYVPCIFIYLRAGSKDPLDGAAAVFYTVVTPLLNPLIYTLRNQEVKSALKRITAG
Summary of the method: (§1)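 Transient luciferase assays in mammalian cell lines were common, though methods varied by source. The values come from published papers and their supplementary material, with extra details from the original authors when needed. Responsive refers to a measured signal the original authors judged statistically different from baseline, and non-responsive (inactive) to the remainder.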

OR10G3 (Homo sapiens) = target: T2, OR10G3 (Homo sapiens) (UniProt Q8NGC4)
T2 sequence (whole entry): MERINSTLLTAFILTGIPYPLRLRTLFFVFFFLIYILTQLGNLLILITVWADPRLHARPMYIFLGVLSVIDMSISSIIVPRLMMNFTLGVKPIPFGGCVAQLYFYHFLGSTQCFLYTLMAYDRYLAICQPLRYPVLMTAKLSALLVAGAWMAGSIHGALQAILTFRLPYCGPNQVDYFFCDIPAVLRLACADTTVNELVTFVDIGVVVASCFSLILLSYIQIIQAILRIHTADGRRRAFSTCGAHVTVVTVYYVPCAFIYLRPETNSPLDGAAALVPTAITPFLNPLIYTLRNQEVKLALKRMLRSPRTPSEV
Summary of the method: as §1

OR10G4 (Homo sapiens) = target: T3, OR10G4 (Homo sapiens) (UniProt Q8NGN3)
T3 sequence (whole entry): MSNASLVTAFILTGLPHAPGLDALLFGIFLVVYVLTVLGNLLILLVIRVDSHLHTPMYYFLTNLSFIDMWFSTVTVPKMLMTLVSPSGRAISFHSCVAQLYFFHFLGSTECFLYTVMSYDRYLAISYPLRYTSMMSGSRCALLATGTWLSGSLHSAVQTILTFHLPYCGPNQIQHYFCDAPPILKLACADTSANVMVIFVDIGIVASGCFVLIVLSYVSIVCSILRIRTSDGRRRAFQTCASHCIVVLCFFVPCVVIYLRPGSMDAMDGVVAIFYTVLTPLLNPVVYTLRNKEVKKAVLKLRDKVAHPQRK
Summary of the method: as §1

OR10G6 (Homo sapiens) = target: T4, OR10G6 (Homo sapiens) (UniProt Q8NH81)
T4 sequence (whole entry): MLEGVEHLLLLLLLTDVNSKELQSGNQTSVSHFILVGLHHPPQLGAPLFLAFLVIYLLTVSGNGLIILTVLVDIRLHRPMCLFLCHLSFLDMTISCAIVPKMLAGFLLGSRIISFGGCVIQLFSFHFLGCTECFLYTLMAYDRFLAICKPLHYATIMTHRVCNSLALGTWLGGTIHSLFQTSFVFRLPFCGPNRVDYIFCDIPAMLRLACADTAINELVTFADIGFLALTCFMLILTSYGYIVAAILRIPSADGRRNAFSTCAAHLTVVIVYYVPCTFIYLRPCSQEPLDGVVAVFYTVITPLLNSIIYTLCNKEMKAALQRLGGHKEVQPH
Summary of the method: as §1

OR10G7 (Homo sapiens) = target: T5, OR10G7 (Homo sapiens) (UniProt Q8NGN6)
T5 sequence (whole entry): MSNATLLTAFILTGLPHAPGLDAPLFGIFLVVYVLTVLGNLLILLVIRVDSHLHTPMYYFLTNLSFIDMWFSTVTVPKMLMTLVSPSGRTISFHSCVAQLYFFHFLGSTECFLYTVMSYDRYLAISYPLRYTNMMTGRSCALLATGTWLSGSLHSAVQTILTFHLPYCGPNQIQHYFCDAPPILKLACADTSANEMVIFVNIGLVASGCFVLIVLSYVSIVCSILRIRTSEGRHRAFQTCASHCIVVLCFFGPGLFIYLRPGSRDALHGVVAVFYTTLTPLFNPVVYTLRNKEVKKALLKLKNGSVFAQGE
Summary of the method: as §1

OR10G8 (Homo sapiens) = target: T6, OR10G8 (Homo sapiens) (UniProt Q8NGN5)
T6 sequence (whole entry): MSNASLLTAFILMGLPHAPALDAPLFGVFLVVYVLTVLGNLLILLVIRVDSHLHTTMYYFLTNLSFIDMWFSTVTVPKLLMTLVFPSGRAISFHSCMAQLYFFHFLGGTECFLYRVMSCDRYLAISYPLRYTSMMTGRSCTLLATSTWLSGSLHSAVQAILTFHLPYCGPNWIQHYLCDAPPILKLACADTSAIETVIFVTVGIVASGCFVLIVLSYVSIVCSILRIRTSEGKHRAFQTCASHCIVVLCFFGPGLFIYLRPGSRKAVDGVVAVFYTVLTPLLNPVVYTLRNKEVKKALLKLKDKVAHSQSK
Summary of the method: as §1

OR10G9 (Homo sapiens) = target: T7, OR10G9 (Homo sapiens) (UniProt Q8NGN4)
T7 sequence (whole entry): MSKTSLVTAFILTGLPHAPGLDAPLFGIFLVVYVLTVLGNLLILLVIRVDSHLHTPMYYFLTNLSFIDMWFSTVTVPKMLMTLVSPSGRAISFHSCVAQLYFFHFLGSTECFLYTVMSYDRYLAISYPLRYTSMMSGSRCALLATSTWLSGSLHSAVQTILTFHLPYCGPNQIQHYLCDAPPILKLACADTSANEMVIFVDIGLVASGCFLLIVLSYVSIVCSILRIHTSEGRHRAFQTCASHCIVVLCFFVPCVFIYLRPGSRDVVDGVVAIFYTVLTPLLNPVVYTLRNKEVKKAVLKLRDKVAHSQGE
Summary of the method: as §1

OR10H1 (Homo sapiens) = target: T8, OR10H1 (Homo sapiens) (UniProt Q9Y4A9)
T8 sequence (whole entry): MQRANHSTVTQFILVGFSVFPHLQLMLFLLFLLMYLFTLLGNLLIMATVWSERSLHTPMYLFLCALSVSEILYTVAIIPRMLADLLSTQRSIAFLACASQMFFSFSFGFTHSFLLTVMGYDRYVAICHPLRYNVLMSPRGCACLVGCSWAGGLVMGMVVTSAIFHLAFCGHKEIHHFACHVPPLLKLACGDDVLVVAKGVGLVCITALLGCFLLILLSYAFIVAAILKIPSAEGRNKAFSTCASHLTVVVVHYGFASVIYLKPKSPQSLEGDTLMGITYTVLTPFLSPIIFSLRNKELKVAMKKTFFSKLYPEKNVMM
Summary of the method: as §1

OR10H2 (Homo sapiens) = target: T9, OR10H2 (Homo sapiens) (UniProt O60403)
T9 sequence (whole entry): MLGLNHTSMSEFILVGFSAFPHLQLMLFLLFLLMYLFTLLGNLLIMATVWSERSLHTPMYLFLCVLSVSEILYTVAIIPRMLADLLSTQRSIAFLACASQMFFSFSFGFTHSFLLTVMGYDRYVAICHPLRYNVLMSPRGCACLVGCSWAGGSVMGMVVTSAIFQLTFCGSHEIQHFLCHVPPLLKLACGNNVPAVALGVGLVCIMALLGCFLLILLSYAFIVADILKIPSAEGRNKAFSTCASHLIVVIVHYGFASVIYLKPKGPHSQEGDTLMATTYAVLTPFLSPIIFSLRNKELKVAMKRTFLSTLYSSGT
Summary of the method: as §1

OR10H3 (Homo sapiens) = target: T10, OR10H3 (Homo sapiens) (UniProt O60404)
T10 sequence (whole entry): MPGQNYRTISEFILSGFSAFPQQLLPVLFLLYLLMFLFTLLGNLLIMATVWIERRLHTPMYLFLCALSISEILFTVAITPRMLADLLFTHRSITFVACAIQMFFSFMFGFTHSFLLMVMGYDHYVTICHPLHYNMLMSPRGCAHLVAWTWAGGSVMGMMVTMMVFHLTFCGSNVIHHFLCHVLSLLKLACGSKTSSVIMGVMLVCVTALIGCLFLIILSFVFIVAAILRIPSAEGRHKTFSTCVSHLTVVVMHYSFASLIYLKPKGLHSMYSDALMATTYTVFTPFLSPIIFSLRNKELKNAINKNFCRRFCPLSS
Summary of the method: as §1

Measured: odorant receptor agonist call;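 also: active if original authors judged signal statistically different from baseline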

CCCCCC(S)C(C)CO (stereo not given)
inactive: OR10G2 (Homo sapiens) | OR10G3 (Homo sapiens) | OR10G4 (Homo sapiens) | OR10G6 (Homo sapiens) | OR10G7 (Homo sapiens) | OR10G8 (Homo sapiens) | OR10G9 (Homo sapiens) | OR10H1 (Homo sapiens) | OR10H2 (Homo sapiens) | OR10H3 (Homo sapiens)
